Reference: ChEMBL document CHEMBL1124475, “The thieno[3,2-c]pyridine and furo[3,2-c]pyridine rings: new pharmacophores with potential antipsychotic activity” (J Med Chem, 1989)
Active and inactive are the calls of the source. No cut-off for these calls is given here.

Key:
[1] = biological target: T1, Adrenergic receptor alpha-1 (Rattus norvegicus, UniProt P15823+P23944+P43140); test: Ability to bind at alpha-1 adrenergic receptor by displacing [3H]WB-4101; assay type: protein assay
T1 sequence (P15823 whole entry): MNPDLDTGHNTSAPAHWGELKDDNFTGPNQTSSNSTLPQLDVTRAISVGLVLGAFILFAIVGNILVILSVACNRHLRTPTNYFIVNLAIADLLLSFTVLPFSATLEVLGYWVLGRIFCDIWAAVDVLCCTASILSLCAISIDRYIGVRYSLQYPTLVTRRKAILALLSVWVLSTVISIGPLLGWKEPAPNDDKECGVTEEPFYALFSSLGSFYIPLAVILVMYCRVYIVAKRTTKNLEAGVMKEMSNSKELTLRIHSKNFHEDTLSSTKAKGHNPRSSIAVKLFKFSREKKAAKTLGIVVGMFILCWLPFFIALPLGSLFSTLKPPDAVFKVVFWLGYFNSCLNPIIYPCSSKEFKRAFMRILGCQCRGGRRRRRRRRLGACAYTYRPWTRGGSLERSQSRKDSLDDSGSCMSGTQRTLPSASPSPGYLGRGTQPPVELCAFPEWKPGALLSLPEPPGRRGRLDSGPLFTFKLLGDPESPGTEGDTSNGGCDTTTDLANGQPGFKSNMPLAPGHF
T1 sequence (P23944 whole entry): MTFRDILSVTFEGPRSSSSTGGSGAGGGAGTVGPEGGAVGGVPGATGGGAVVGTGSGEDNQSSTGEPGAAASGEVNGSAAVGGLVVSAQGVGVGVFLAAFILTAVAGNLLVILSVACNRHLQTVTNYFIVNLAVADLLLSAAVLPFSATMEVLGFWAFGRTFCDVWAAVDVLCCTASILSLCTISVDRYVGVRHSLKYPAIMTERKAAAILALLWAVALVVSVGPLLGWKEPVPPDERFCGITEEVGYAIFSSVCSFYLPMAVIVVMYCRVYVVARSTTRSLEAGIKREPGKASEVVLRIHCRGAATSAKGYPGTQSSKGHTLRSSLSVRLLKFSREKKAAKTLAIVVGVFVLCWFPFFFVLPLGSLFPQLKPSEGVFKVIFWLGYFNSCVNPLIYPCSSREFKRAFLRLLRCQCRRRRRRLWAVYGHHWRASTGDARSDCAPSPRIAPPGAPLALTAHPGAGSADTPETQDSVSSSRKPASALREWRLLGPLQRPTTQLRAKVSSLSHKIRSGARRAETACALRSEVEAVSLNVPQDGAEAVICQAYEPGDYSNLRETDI
T1 sequence (P43140 whole entry): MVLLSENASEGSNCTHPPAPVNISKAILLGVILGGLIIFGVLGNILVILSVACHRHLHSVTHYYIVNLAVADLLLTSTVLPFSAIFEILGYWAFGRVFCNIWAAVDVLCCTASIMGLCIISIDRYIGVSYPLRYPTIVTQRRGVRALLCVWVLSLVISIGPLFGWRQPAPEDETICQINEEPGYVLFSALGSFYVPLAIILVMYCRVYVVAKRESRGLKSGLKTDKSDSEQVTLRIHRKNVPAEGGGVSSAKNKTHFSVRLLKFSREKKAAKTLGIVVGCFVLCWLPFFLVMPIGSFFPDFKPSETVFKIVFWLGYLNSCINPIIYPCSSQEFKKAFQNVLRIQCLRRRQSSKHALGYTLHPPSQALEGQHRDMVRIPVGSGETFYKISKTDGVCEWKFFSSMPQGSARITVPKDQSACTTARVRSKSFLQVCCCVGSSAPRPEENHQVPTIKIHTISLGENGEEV
Summary of the method: (§1)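 Rat receptor radioligand displacement, five test-ligand concentrations used to calculate IC50, each assay in duplicate. Some compounds determined four times (in duplicate), with mean IC50 reported.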

[2] = tested on: Rattus norvegicus; test: Induction of catalepsy in rats when administered perorally and maximum dose examined was 4 times the ED50 value established in CAR; Inactive; assay type: functional, organism-based
[3] = tested on: Rattus norvegicus; test: Spontaneous discharge activity of individual noradrenergic neurons in the locus coeruleus (LC) when administered intravenously in anesthetized male Sprague-Dawley rats; (excitatory); assay type: functional; conditions: iv
[4] = tested on: Rattus norvegicus; test: Spontaneous discharge activity of individual dopaminergic neurons in the ventral tegmentum neurons (A10 DA cells) when administered intravenously at a dose of 0.1-6.3 mg/kg in anesthetized male Sprague-Dawley rats; No effect at a dose of 0.1-6.3 m g/kg; assay type: functional, organism-based; conditions: A10DA
[5] = biological target: Serotonin 1 (5-HT1) receptor (Rattus norvegicus, UniProt P28564+P30940+P19327+P28565); test: Ability to bind at 5-hydroxytryptamine 1 receptor of rat hippocampus by displacing [3H]5-HT; assay type: tissue-based; summary of the method: as §1
[6] = biological target: Serotonin 2 (5-HT2) receptor (Rattus norvegicus, UniProt P30994+P08909+P14842); test: Ability to bind at serotonin 5-hydroxytryptamine 2 receptors of rat cortex by displacing [3H]spiperone
[7] = tested on: Rattus norvegicus; test: Reversal of trifluoperazine-induced catalepsy in rats when administered perorally; assay type: functional; conditions: po
[8] = tested on: Rattus norvegicus; test: Spontaneous discharge activity of individual dopaminergic neurons in the substantia nigra (A9 DA cells) when administered intravenously at a dose of 0.1-6.3 mg/kg in anesthetized male Sprague-Dawley rats; No effect at a dose of 0.1-6.3 mg/kg; assay type: functional, organism-based; conditions: A9DA
[9] = tested on: Rattus norvegicus; test: Spontaneous discharge activity of individual dopaminergic neurons in substantia nigra (A9DA cells) when administered subcutaneously at dose of 5.0 mg/kg/day in anesthetized male Sprague-Dawley rats; small increase in the number of DA cells per track; assay type: functional, organism-based
[10] = tested on: Rattus norvegicus; test: Conditioned avoidance response (CAR) when administered perorally; assay type: functional; conditions: po
[11] = biological target: D(2) dopamine receptor (Rattus norvegicus, UniProt P61169); test: Ability to bind at Dopamine receptor D2 of rat corpus striatum by displacing [3H]spiperone; summary of the method: as §1
Sequence of D(2) dopamine receptor (P61169 whole entry): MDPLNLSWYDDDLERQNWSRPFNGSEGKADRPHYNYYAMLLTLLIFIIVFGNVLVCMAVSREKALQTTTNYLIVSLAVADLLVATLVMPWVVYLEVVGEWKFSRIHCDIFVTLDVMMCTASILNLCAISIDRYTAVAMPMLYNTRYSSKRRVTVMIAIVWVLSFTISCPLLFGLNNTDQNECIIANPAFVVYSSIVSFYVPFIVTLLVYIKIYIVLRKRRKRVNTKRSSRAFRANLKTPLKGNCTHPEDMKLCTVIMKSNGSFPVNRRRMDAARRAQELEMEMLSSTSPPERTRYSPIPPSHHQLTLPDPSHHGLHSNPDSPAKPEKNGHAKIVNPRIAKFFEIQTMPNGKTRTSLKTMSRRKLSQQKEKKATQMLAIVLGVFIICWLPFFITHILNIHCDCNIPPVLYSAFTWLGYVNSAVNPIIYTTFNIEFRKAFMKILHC

[12] = tested on: Rattus norvegicus; test: Blockade of Sidman-avoidance activity in rats when administered perorally; assay type: functional; conditions: po
Summary of the method: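 Rats trained in once-daily Sidman sessions until stable; non-learners after 3 days replaced. Twelve rats dosed 30 min before session. Each rat compared with mean of its previous three drug-free days by paired t test. Testing continued to minimally effective dose; maximum usually 100 mg/kg. MED is mean over 12 animals.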

[13] = tested on: Rattus norvegicus; test: Spontaneous discharge activity of individual dopaminergic neurons in the ventral tegmentum neurons (A10 DA cells) when administered subcutaneously at a dose of 5.0 mg/kg/day in anesthetized male Sprague-Dawley rats; No effect at a dose of 0.1-6.3 mg/kg; assay type: functional, organism-based; conditions: A10DA
[14] = tested on: Rattus norvegicus; test: Spontaneous discharge activity of individual serotonergic neurons in the dorsal raphe (DR) nucleus when administered intravenously in anesthetized male Sprague-Dawley rats; (Inhibitory); assay type: functional; conditions: iv
[15] = tested on: Rattus norvegicus; test: Blockade of apomorphine-induced stereotypy in rats when administered perorally; assay type: functional; conditions: po

## O=C1COCC(=O)N1CCCCN1CCN(c2nccc3occc23)CC1
[1]
  IC50: 40.9 nM
[2]
  ED50: inactive
[3]
  ED25: 0.017 mg/kg
[4]
  ED25: inactive
[5]
  IC50: 33.5 nM
[6]
  IC50: 55.2 nM
[7]
  ED50: 2.2 mg/kg
[8]
  ED25: inactive
[9]
  ED25: inactive
[10]
  ED50: 11.2 mg/kg
[11]
  IC50: > 1000 nM
[12]
  MED: 25 mg/kg
[13]
  ED25: inactive
[14]
  ED50: 0.01 mg/kg
[15]
  ED50: 34 mg/kg
